{
  "source": "paper PMC8813707",
  "about": "(Clinical Pharmacokinetics, 2021)",
  "key": {"[1]": {"tested_on": "patients with achondroplasia", "conditions": "phase II, children with achondroplasia, daily dose of 15 µg/kg, up to 42 months; cited from earlier work"}, "[2]": {"tested_on": "NPR-B", "assay": "Vosoritide-neutralizing antibodies", "type": "cell-based, human", "conditions": "phase III, all time points tested", "summary_of_the_method": "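Run only on confirmed TAb-positive sera. Frozen NIH/3T3 cells cultured overnight (DMEM high glucose + 10% FBS, 37°C, 5% CO2). Cells stimulated with 5 ng/mL drug in diluted serum; cellular cGMP read by ELISA, where signal is inverse to cGMP. Screening cut point: upper 95th percentile of pretreatment sera. Positives confirmed by immunodepletion on drug-conjugated magnetic beads. LOD 227 ng/mL.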"}, "[3]": {"assay": "Vosoritide plasma pharmacokinetics, phase III study", "type": "in vivo, human", "summary_of_the_method": "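Phase III, 15 µg/kg s.c. once daily. Full plasma sampling at day 1, week 26 and week 52: predose and 5, 15, 30, 45, 60, 90 and 120 min. Sparse sampling at weeks 13 and 39. Parameters from non-compartmental analysis with linear-up/log-down trapezoids. Effects of sex, body weight, age, race and anti-drug antibodies on exposure were evaluated.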"}, "[4]": {"target": "urine cGMP (activity through the target receptor NPR-B)", "assay": "Urine cGMP normalized to creatinine", "type": "in vivo, human", "summary_of_the_method": "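Urine collected predose and 1, 2 and 4 h postdose. Phase II: initial 6 months plus months 12, 18 and 24. Phase III: days 1–3 and weeks 6, 26 and 52. cGMP measured (LLOQ 138 pmol/mL neat urine) and normalised to creatinine. Maximum postdose increase is taken over the same-visit predose value; negative if predose is maximal. Fitted against visit-matched Cmax/AUC (non-estimable set to zero): sigmoid Emax (phase II) or Emax with h=1 (phase III).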"}, "[5]": {"assay": "Vosoritide plasma pharmacokinetics, phase II study", "type": "in vivo, human", "summary_of_the_method": "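Phase II, daily s.c. doses 2.5–30 µg/kg. Plasma measured by validated ELISA: murine monoclonal anti-drug IgG capture, rabbit polyclonal anti-CNP IgG detection. Full sampling on days 1, 10, 29, 85 and 183, predose and 5–180 min postdose. Non-compartmental analysis used linear-up/log-down trapezoids. Below-LLOQ values before Tmax set to zero; those after Tmax censored.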"}, "[6]": {"tested_on": "total anti-vosoritide antibody (TAb)", "assay": "Total anti-vosoritide antibodies", "type": "in vivo, human", "conditions": "phase III; p > 0.8 for difference in estimated mean Cmax and AUC0-∞ by TAb status, t-test"}, "[7]": {"tested_on": "patients with achondroplasia", "assay": "Change from baseline in annualized growth velocity", "type": "in vivo, human", "summary_of_the_method": "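Phase II: once-daily subcutaneous dosing at 2.5–30 µg/kg. Change in AGV from baseline to day 183 fitted by sigmoid Emax (E0, Emax, EC50, Hill h) against individual mean Cmax or AUC0-t, each averaged per patient over all PK visit days. Phase III (15 µg/kg) exposure–AGV also analysed. Estimates given with 95% CIs.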"}, "[8]": {"tested_on": "patients with achondroplasia", "type": "in vivo, human", "conditions": "phase II, initial 6 months, visit-matched; the single patient with high exposure"}, "[9]": {"tested_on": "collagen type X marker (CXM)", "assay": "Serum collagen type X marker", "type": "in vivo, human", "summary_of_the_method": "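Serum CXM measured by electrochemiluminescence sandwich assay. Streptavidin plates were blocked, then coated with biotinylated anti-collagen X NC1 SOMAmer capture. Standard was recombinant human collagen X NC1; sera diluted 1:100. Detection used ruthenium-labelled mouse mAb. Values read from a 4PL curve (1/Y² weighting); LOD 914 pg/mL neat serum. Individual mean CXM (day 10–183, phase II) fitted by sigmoid Emax versus individual mean Cmax or AUC0-t.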"}, "[10]": {"conditions": "endogenous CNP in humans; cited from earlier work"}, "[11]": {"conditions": "phase II, the single patient with high individual mean exposure"}},
  "note": "Read-outs that look alike come from different tables or passages of the source.",
  "data": [
    {"compound": "CC[C@H](C)[C@@H]1NC(=O)[C@H](CCCNC(=N)N)NC(=O)[C@H](CC(=O)O)NC(=O)[C@H](CC(C)C)NC(=O)[C@H](CCCCN)NC(=O)[C@H](CC(C)C)NC(=O)CNC(=O)[C@H](Cc2ccccc2)NC(=O)[C@@H](NC(=O)CNC(=O)[C@H](CCCCN)NC(=O)[C@H](CO)NC(=O)[C@H](CC(C)C)NC(=O)CNC(=O)[C@H](CCCCN)NC(=O)[C@H](CCCCN)NC(=O)[C@H](CC(N)=O)NC(=O)[C@H](C)NC(=O)CNC(=O)[C@H](CCCCN)NC(=O)[C@H](Cc2ccc(O)cc2)NC(=O)[C@H](CCCCN)NC(=O)[C@H](CCCNC(=N)N)NC(=O)[C@H](C)NC(=O)[C@H](CC(N)=O)NC(=O)[C@@H]2CCCN2C(=O)[C@H](Cc2c[nH]cn2)NC(=O)[C@H](CCC(=O)O)NC(=O)[C@H](CCC(N)=O)NC(=O)CNC(=O)[C@@H]2CCCN2)CSSC[C@@H](C(=O)O)NC(=O)CNC(=O)[C@H](CC(C)C)NC(=O)CNC(=O)[C@H](CO)NC(=O)[C@H](CCSC)NC(=O)[C@H](CO)NC(=O)CNC1=O", "note": "[vosoritide]", "values": [
      {"measurement": "sustained mean increase in annualized growth velocity (AGV) above baseline", "setting": "[1]", "result": 1.55, "unit": "cm/year"},
      {"measurement": "NAb status of TAb-positive patients", "setting": "[2]", "result": "negative"},
      {"measurement": "impact of sex on plasma Cmax or AUC0-60min", "setting": "[3]", "result": "no apparent impact"},
      {"measurement": "accumulation with once-daily dosing", "setting": "[3]; 15 µg/kg s.c. once daily, 52 weeks", "result": "No evidence of accumulation"},
      {"measurement": "Vz/F", "setting": "[3]; 15 µg/kg s.c. once daily, Week 52, plasma ECLA, NCA, mean", "result": 2.91, "unit": "L/kg"},
      {"measurement": "relationship of plasma AUC0-60min with body weight and age", "setting": "[3]; linear regression, p < 0.001", "result": "positively correlated"},
      {"measurement": "EC50 (AUC0-60min producing half maximal effect on cGMP/Cr)", "setting": "[4]; Emax model (h = 1) vs visit-matched AUC0-60min, phase III, 15 µg/kg, MPE", "result": 479000, "unit": "pg·min/mL"},
      {"measurement": "Emax, maximum postdose increase in urine cGMP/Cr", "setting": "[4]; Emax model (h = 1) vs visit-matched Cmax, phase III, 15 µg/kg, MPE (95% CI)", "result": "18,160 (13,800–22,600) pmol/mg Cr"},
      {"measurement": "maximum change from pre-dose cGMP/Cr of one patient", "setting": "[4]; phase II, initial 6 months, visit-matched, the single patient with high exposure", "result": 8190, "unit": "pmol/mg Cr"},
      {"measurement": "EC50 (AUC0-t producing half maximal effect on cGMP/Cr)", "setting": "[4]; sigmoid Emax model vs visit-matched AUC0-t, initial 6 months of phase II, MPE", "result": 222000, "unit": "pg·min/mL"},
      {"measurement": "increase in vosoritide exposure with dose", "setting": "[5]; doses from 2.5 to 30 μg/kg", "result": "greater than proportional"},
      {"measurement": "Cmax", "setting": "[5]; human, plasma, sc, 2.5 ug/kg", "result": 0.549, "unit": "ng/mL"},
      {"measurement": "Tmax", "setting": "[5]; human, plasma, sc, 2.5 ug/kg", "result": 5, "unit": "min"},
      {"measurement": "Cmax", "setting": "[5]; human, plasma, sc, 7.5 ug/kg", "result": 1.36, "unit": "ng/mL"},
      {"measurement": "Tmax", "setting": "[5]; human, plasma, sc, 7.5 ug/kg", "result": 13.7, "unit": "min"},
      {"measurement": "CL/F", "setting": "[5]; human, plasma, sc, 15 ug/kg", "result": 83.7, "unit": "mL/min/kg"},
      {"measurement": "Cmax", "setting": "[5]; human, plasma, sc, 15 ug/kg", "result": 4.75, "unit": "ng/mL"},
      {"measurement": "Tmax", "setting": "[5]; human, plasma, sc, 15 ug/kg", "result": 15.8, "unit": "min"},
      {"measurement": "Vd/F", "setting": "[5]; human, plasma, sc, 15 ug/kg", "result": 2.56, "unit": "L/kg"},
      {"measurement": "half-life", "setting": "[5]; human, plasma, sc, 15 ug/kg", "result": 24.4, "unit": "min"},
      {"measurement": "Cmax", "setting": "[5]; human, plasma, sc, 30 ug/kg", "result": 16.8, "unit": "ng/mL"},
      {"measurement": "Cmax at one visit of one patient", "setting": "[5]; phase II, single patient with high exposure, left out of the figure", "result": 839, "unit": "ng/mL"},
      {"measurement": "impact of serum TAb on plasma exposure of vosoritide (Cmax and AUC0-∞)", "setting": "[6]", "result": "no apparent impact"},
      {"measurement": "correlation between plasma exposure and change in AGV", "setting": "[7]; phase II, 24 months of daily dosing, 15 and 30 µg/kg, linear regression, p = 0.34 for Cmax, p = 0.50 for AUC0-60min", "result": "no significant correlation"},
      {"measurement": "change in annualized growth velocity from baseline to day 183 of one patient", "setting": "[7]; [11]", "result": 3.56, "unit": "cm/year"},
      {"measurement": "relationship between exposure and changes in AGV", "setting": "[7]; phase III, 15 µg/kg, baseline to week 52, linear regression, p = 0.52 for Cmax, p = 0.54 for AUC0-60min", "result": "lack of relationship"},
      {"measurement": "EC50 (AUC0-t producing half maximal effect), change in AGV", "setting": "[7]; sigmoid Emax model vs individual mean AUC0-t, baseline to day 183, phase II, MPE", "result": "20,500 pg-min/mL"},
      {"measurement": "maximum decrease in DBP of one patient", "setting": "[8]", "result": "−2", "unit": "mmHg"},
      {"measurement": "maximum decrease in SBP of one patient", "setting": "[8]", "result": "−7", "unit": "mmHg"},
      {"measurement": "maximum increase in HR of one patient", "setting": "[8]", "result": 39, "unit": "bpm"},
      {"measurement": "correlation between plasma exposure and mean CXM concentration", "setting": "[9]; phase II, 24 months of daily dosing, 15 and 30 µg/kg, linear regression, p = 0.98 for Cmax, p = 0.99 for AUC0-60min", "result": "no significant correlation"},
      {"measurement": "mean CXM from day 10 to day 183 of one patient", "setting": "[9]; [11]", "result": "12,200 pg/mL"},
      {"measurement": "relationship between exposure and mean CXM concentrations", "setting": "[9]; phase III, 15 µg/kg, week 13 to week 52, linear regression, p = 0.74 for Cmax, p = 0.58 for AUC0-60min", "result": "lack of relationship"},
      {"measurement": "EC50 (AUC0-t producing half maximal effect on CXM)", "setting": "[9]; sigmoid Emax model vs individual mean AUC0-t, day 10 to day 183, phase II, MPE", "result": 51700, "unit": "pg·min/mL"}
    ]},
    {"compound": "C-type natriuretic peptide [CNP]", "values": [
      {"measurement": "half-life", "setting": "[10]", "result": 2.6, "unit": "min"}
    ]}
  ]
}
